Results: ChEMBL document CHEMBL5058577, “EUbOPEN Chemogenomics Library 2 (Multiplex)” (2022)

Tested on: U2OS
Test: Multiplex assay against U2OS
Format: toxicity, cell-based
Conditions: human
Procedure, shortened: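 Cells stained live at seeding with Hoechst33342, BioTracker Green Microtubule Cytoskeleton Dye, MitoTracker Red and Annexin V Alexa Fluor 680 were imaged on a CQ1 microscope at 37°C and 5% CO2 after compound addition. Their classification by CellPathfinder machine-learning gating ran from Hoechst high-intensity objects versus normal cells, to healthy, pyknosed or fragmented nuclei among normal cells, to mitotic or apoptotic among pyknosed cells. Tubulin, mitochondrial-mass and membrane-permeability phenotypes are per cents of healthy-nucleus cells.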

[1] = 12 h, 1 µM, compound concentration 1 uM, replicate 1
[2] = 12 h, 1 µM, compound concentration 1 uM, replicate 2
[3] = 12 h, 10 µM, compound concentration 10 uM, replicate 1
[4] = 12 h, 10 µM, compound concentration 10 uM, replicate 2
[5] = 24 h, 1 µM, compound concentration 1 uM, replicate 1
[6] = 24 h, 1 µM, compound concentration 1 uM, replicate 2
[7] = 24 h, 10 µM, compound concentration 10 uM, replicate 1
[8] = 24 h, 10 µM, compound concentration 10 uM, replicate 2
[9] = 48 h, 1 µM, compound concentration 1 uM, replicate 1
[10] = 48 h, 1 µM, compound concentration 1 uM, replicate 2
[11] = 48 h, 10 µM, compound concentration 10 uM, replicate 1
[12] = 48 h, 10 µM, compound concentration 10 uM, replicate 2

O=C(NCCN1CCC(n2c(=O)[nH]c3cc(Cl)ccc32)CC1)c1ccc(F)cc1 [HALOPEMIDE]
Population Apoptotic (%) [1]: 95% | Population Fragmented Nuclei (%) [1]: 24% | Population Healthy Nuclei (%) [1]: 65% | Population Hoechst High Intensity Objects (%) [1]: 1% | Population Membrane Permeable-Phenotype (%) [1]: 6% | Population Mitochondria Different-Phenotype (%) [1]: 1% | Population Mitotic Cells (%) [1]: 4% | Population Normal (%) [1]: 98% | Population Pyknosed Nuclei (%) [1]: 10% | Population Tubulin-Different-Phenotype (%) [1]: 2% | Total Cell Count [1]: 209 | Population Apoptotic (%) [2]: 50% | Population Fragmented Nuclei (%) [2]: 13% | Population Healthy Nuclei (%) [2]: 79% | Population Hoechst High Intensity Objects (%) [2]: 0% | Population Membrane Permeable-Phenotype (%) [2]: 7% | Population Mitochondria Different-Phenotype (%) [2]: 2% | Population Mitotic Cells (%) [2]: 50% | Population Normal (%) [2]: 100% | Population Pyknosed Nuclei (%) [2]: 7% | Population Tubulin-Different-Phenotype (%) [2]: 3% | Total Cell Count [2]: 105 | Population Apoptotic (%) [3]: 68% | Population Fragmented Nuclei (%) [3]: 19% | Population Healthy Nuclei (%) [3]: 65% | Population Hoechst High Intensity Objects (%) [3]: 4% | Population Membrane Permeable-Phenotype (%) [3]: 23% | Population Mitochondria Different-Phenotype (%) [3]: 11% | Population Mitotic Cells (%) [3]: 31% | Population Normal (%) [3]: 95% | Population Pyknosed Nuclei (%) [3]: 15% | Population Tubulin-Different-Phenotype (%) [3]: 15% | Total Cell Count [3]: 244 | Population Apoptotic (%) [4]: 61% | Population Fragmented Nuclei (%) [4]: 12% | Population Healthy Nuclei (%) [4]: 78% | Population Hoechst High Intensity Objects (%) [4]: 1% | Population Membrane Permeable-Phenotype (%) [4]: 26% | Population Mitochondria Different-Phenotype (%) [4]: 32% | Population Mitotic Cells (%) [4]: 38% | Population Normal (%) [4]: 98% | Population Pyknosed Nuclei (%) [4]: 8% | Population Tubulin-Different-Phenotype (%) [4]: 27% | Total Cell Count [4]: 152 | Population Apoptotic (%) [5]: 91% | Population Fragmented Nuclei (%) [5]: 22% | Population Healthy Nuclei (%) [5]: 68% | Population Hoechst High Intensity Objects (%) [5]: 1% | Population Membrane Permeable-Phenotype (%) [5]: 6% | Population Mitochondria Different-Phenotype (%) [5]: 1% | Population Mitotic Cells (%) [5]: 8% | Population Normal (%) [5]: 98% | Population Pyknosed Nuclei (%) [5]: 9% | Population Tubulin-Different-Phenotype (%) [5]: 1% | Total Cell Count [5]: 241 | Population Apoptotic (%) [6]: 81% | Population Fragmented Nuclei (%) [6]: 15% | Population Healthy Nuclei (%) [6]: 72% | Population Hoechst High Intensity Objects (%) [6]: 0% | Population Membrane Permeable-Phenotype (%) [6]: 10% | Population Mitochondria Different-Phenotype (%) [6]: 3% | Population Mitotic Cells (%) [6]: 18% | Population Normal (%) [6]: 99% | Population Pyknosed Nuclei (%) [6]: 12% | Population Tubulin-Different-Phenotype (%) [6]: 8% | Total Cell Count [6]: 132 | Population Apoptotic (%) [7]: 75% | Population Fragmented Nuclei (%) [7]: 17% | Population Healthy Nuclei (%) [7]: 64% | Population Hoechst High Intensity Objects (%) [7]: 2% | Population Membrane Permeable-Phenotype (%) [7]: 15% | Population Mitochondria Different-Phenotype (%) [7]: 10% | Population Mitotic Cells (%) [7]: 25% | Population Normal (%) [7]: 97% | Population Pyknosed Nuclei (%) [7]: 18% | Population Tubulin-Different-Phenotype (%) [7]: 7% | Total Cell Count [7]: 271 | Population Apoptotic (%) [8]: 63% | Population Fragmented Nuclei (%) [8]: 16% | Population Healthy Nuclei (%) [8]: 71% | Population Hoechst High Intensity Objects (%) [8]: 3% | Population Membrane Permeable-Phenotype (%) [8]: 26% | Population Mitochondria Different-Phenotype (%) [8]: 23% | Population Mitotic Cells (%) [8]: 36% | Population Normal (%) [8]: 96% | Population Pyknosed Nuclei (%) [8]: 12% | Population Tubulin-Different-Phenotype (%) [8]: 21% | Total Cell Count [8]: 159 | Population Apoptotic (%) [9]: 68% | Population Fragmented Nuclei (%) [9]: 16% | Population Healthy Nuclei (%) [9]: 75% | Population Hoechst High Intensity Objects (%) [9]: 2% | Population Membrane Permeable-Phenotype (%) [9]: 4% | Population Mitochondria Different-Phenotype (%) [9]: 2% | Population Mitotic Cells (%) [9]: 32% | Population Normal (%) [9]: 97% | Population Pyknosed Nuclei (%) [9]: 7% | Population Tubulin-Different-Phenotype (%) [9]: 2% | Total Cell Count [9]: 337 | Population Apoptotic (%) [10]: 95% | Population Fragmented Nuclei (%) [10]: 17% | Population Healthy Nuclei (%) [10]: 69% | Population Hoechst High Intensity Objects (%) [10]: 1% | Population Membrane Permeable-Phenotype (%) [10]: 9% | Population Mitochondria Different-Phenotype (%) [10]: 5% | Population Mitotic Cells (%) [10]: 4% | Population Normal (%) [10]: 98% | Population Pyknosed Nuclei (%) [10]: 12% | Population Tubulin-Different-Phenotype (%) [10]: 6% | Total Cell Count [10]: 187 | Population Apoptotic (%) [11]: 81% | Population Fragmented Nuclei (%) [11]: 15% | Population Healthy Nuclei (%) [11]: 69% | Population Hoechst High Intensity Objects (%) [11]: 3% | Population Membrane Permeable-Phenotype (%) [11]: 10% | Population Mitochondria Different-Phenotype (%) [11]: 5% | Population Mitotic Cells (%) [11]: 18% | Population Normal (%) [11]: 96% | Population Pyknosed Nuclei (%) [11]: 14% | Population Tubulin-Different-Phenotype (%) [11]: 5% | Total Cell Count [11]: 382 | Population Apoptotic (%) [12]: 77% | Population Fragmented Nuclei (%) [12]: 13% | Population Healthy Nuclei (%) [12]: 67% | Population Hoechst High Intensity Objects (%) [12]: 6% | Population Membrane Permeable-Phenotype (%) [12]: 16% | Population Mitochondria Different-Phenotype (%) [12]: 12% | Population Mitotic Cells (%) [12]: 22% | Population Normal (%) [12]: 93% | Population Pyknosed Nuclei (%) [12]: 18% | Population Tubulin-Different-Phenotype (%) [12]: 6% | Total Cell Count [12]: 197
